# Experimental data: ChEMBL document CHEMBL1177717, “Mercaptophosphonate compounds as broad-spectrum inhibitors of the metallo-beta-lactamases” (J Med Chem, 2010)
# pIC50, pKi: −log10 of the molar value.
# Tests used:
# [1] = target: T1, Beta-lactamase L1 (Stenotrophomonas maltophilia, UniProt P52700); assay: Inhibition of Stenotrophomonas maltophilia beta lactamase L1 in absence of Zn+ chelator
# Summary of the method: (§1)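 Purified L1 (0.2–0.8 nM) in 20 mM HEPES pH 7.0 with 20 μg/mL BSA, run without added Zn2+ (Zn2+ below 0.4 μM) or with 50 μM ZnCl2 final. Enzyme was preincubated with 100 μM inhibitor for 30 min at 37 C. Imipenem hydrolysis followed at 300 nm. Ki determined; SD below 10%.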
# [2] = Inhibition of VIM4 in presence of Zn+ chelator
# Summary of the method: (§2)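 Purified VIM-4 (0.2–0.8 nM) in 10 mM HEPES pH 7.2 with 20 μg/mL BSA, run without added Zn2+ (Zn2+ below 0.4 μM) or with 50 μM ZnCl2 final. Enzyme was preincubated with 100 μM inhibitor for 30 min at 37 C. Nitrocefin hydrolysis followed at 482 nm. Ki determined; SD below 10%.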
# [3] = target: T1, Beta-lactamase L1; assay: Inhibition of Stenotrophomonas maltophilia beta lactamase L1 in presence of Zn+ chelator; summary of the method: as §1
# [4] = Inhibition of VIM4 in absence of Zn+ chelator; summary of the method: as §2
# [5] = target: Metallo-beta-lactamase type 2 (Aeromonas hydrophila, UniProt P26918); assay: Inhibition of Aeromonas hydrophila cphA
# Metallo-beta-lactamase type 2, sequence (P26918 whole entry): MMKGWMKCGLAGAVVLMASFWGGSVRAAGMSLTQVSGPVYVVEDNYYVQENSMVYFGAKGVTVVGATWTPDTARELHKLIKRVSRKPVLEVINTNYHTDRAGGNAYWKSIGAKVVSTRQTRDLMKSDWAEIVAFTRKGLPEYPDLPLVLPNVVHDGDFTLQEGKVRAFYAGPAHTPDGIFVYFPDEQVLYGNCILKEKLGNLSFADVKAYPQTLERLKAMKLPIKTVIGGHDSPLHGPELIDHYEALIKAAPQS
# Summary of the method: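 Purified CphA (0.2–0.8 nM) in 15 mM cacodylate pH 6.5 with 20 μg/mL BSA and no added Zn2+ (Zn2+ below 0.4 μM). Enzyme was preincubated with 100 μM inhibitor for 30 min at 37 C. Imipenem was then added and its hydrolysis followed by absorbance at 300 nm. Competitive Ki determined; SD below 10%.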
# [6] = target: Intestinal-type alkaline phosphatase (Bos taurus, UniProt P19111); assay: Inhibition of bovine intestinal alkaline phosphatase
# Intestinal-type alkaline phosphatase, sequence (P19111 whole entry): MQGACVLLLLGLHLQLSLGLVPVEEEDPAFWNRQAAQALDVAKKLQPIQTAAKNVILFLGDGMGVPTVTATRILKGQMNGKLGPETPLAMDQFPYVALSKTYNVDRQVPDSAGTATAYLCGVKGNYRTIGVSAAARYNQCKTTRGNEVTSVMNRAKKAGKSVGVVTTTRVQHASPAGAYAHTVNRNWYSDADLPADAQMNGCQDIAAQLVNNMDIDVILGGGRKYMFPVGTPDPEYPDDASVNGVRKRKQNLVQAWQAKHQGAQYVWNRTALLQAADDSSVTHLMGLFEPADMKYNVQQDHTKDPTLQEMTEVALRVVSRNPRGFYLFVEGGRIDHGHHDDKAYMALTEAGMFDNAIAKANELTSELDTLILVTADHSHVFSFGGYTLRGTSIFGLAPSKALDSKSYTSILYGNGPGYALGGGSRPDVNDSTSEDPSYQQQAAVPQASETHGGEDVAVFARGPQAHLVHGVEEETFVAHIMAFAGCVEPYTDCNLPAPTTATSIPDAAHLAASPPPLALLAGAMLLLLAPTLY
# [7] = Inhibition of Escherichia coli alkaline phosphatase
# T1 sequence (P52700 whole entry): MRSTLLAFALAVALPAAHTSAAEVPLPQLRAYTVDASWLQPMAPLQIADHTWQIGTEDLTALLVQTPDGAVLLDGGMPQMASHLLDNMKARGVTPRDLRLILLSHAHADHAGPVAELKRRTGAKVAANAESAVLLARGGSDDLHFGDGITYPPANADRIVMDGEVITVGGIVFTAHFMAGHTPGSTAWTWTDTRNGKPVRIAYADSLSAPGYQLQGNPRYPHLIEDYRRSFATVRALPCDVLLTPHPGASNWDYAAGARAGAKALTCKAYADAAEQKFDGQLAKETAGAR
compound,measurement,setting,value
O=P(O)(O)C(S)c1ccccc1 (configuration not stated),pKi,[1],< 4.00
same,pKi,[2],5.52
same,pKi,[3],4.49
same,pKi,[4],5.60
same,pKi,[5],4.96
O=P(O)(O)c1cc(F)ccc1S,pKi,[1],4.40
same,pKi,[2],4.89
same,pKi,[3],5.40
same,pKi,[4],5.60
same,pKi,[5],< 4.40
CC(C)OP(=O)(OC(C)C)c1ccccc1S,pKi,[1],< 3.60
same,pKi,[2],< 3.60
same,pKi,[3],< 3.60
same,pKi,[4],< 3.60
same,pKi,[5],< 3.60
CCC(S)P(=O)(O)O (configuration not stated),pKi,[1],< 4.10
same,pKi,[2],5.22
same,pKi,[3],< 4.40
same,pKi,[4],4.96
same,pKi,[5],4.82
O=P(O)(O)C(S)c1ccc(F)cc1 (configuration not stated),pKi,[1],< 4.70
same,pKi,[2],4.96
same,pKi,[3],4.74
same,pKi,[4],4.80
same,pKi,[5],6.00
O=P(O)(O)c1ccccc1S,pKi,[6],6.68
same,pKi,[1],5.05
same,pKi,[2],5.40
same,pIC50,[7],> 5.00
same,pKi,[3],4.92
same,pKi,[4],5.70
same,pKi,[5],5.15
CC(C)OP(=O)(OC(C)C)c1ccccc1CS,pKi,[1],5.52
same,pKi,[2],4.92
same,pKi,[3],4.85
same,pKi,[4],5.52
same,pKi,[5],5.70
O=P(O)(O)c1ccccc1CS,pKi,[1],5.70
same,pKi,[2],< 3.40
same,pKi,[3],< 4.30
same,pKi,[4],6.00
same,pKi,[5],6.30
CCC(S)P(=O)(OC(C)C)OC(C)C (configuration not stated),pKi,[1],< 4.40
same,pKi,[2],< 4.70
same,pKi,[3],< 4.40
same,pKi,[4],< 4.70
same,pKi,[5],5.70
O=P(O)(O)C(S)c1ccc(Cl)cc1Cl (configuration not stated),pKi,[1],6.40
same,pKi,[2],5.40
same,pKi,[3],6.40
same,pKi,[4],6.00
same,pKi,[5],5.30
COc1ccccc1C(S)P(=O)(O)O (configuration not stated),pKi,[1],5.05
same,pKi,[2],5.40
same,pKi,[3],5.40
same,pKi,[4],5.70
same,pKi,[5],4.82
O=P(O)(O)C(S)c1ccc(Br)cc1 (configuration not stated),pKi,[1],5.08
same,pKi,[2],4.87
same,pKi,[3],5.77
same,pKi,[4],5.26
same,pKi,[5],4.89
O=P(O)(O)C(S)c1ccc(Cl)cc1 (configuration not stated),pKi,[1],5.42
same,pKi,[2],5.00
same,pKi,[3],6.15
same,pKi,[4],5.17
same,pKi,[5],4.62
CC(C)OP(=O)(OC(C)C)C(S)c1ccccc1 (configuration not stated) [DIISOPROPYL MERCAPTO(PHENYL)METHYLPHOSPHONATE],pKi,[1],4.70
same,pKi,[2],5.10
same,pKi,[3],4.80
same,pKi,[4],5.52
same,pKi,[5],6.60
